Legend:
Homo sapiens = organism: Homo sapiens; experiment: Inhibition of dimerization of N-terminal His6-tagged human c-Myc bHLHZip domain (353 to 439 residues)/Max(151 residues) (unknown origin) expressed in Escherichia coli BL21DE3 assessed as inhibition of c-Myc/Max/DNA complex formation at 20 uM preincubated with c-Myc/Max for 1.5 hrs followed by incubation with DNA oligo for 0.5 hrs by EMSA analysis relative to control; settings: time 2.0 hrs
Summary of the method: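 Gel-shift used His-tagged Myc/Max complex (50 nM) with a biotinylated E-box duplex oligo (50 nM). Buffer was PBS pH 7.0 with 10 mM EDTA, 500 mM KCl, 30 mM MgCl2, 5% glycerol, 0.1% NP40, 1.5 mM DTT and 10% DMSO. Protein was preincubated with compound at 20 μM for 1.5 h at room temperature, then DNA was added for 0.5 h. Inhibition is relative to DMSO; three independent experiments.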

[1] = Inhibition of dimerization of N-terminal His6-tagged human c-Myc bHLHZip domain (353 to 439 residues)/Max(151 residues) (unknown origin) expressed in Escherichia coli BL21DE3 measured after 1 hr by ELISA
Summary of the method: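 Myc bHLHZip (5.5 μg/well) was coated at 4 °C for 24 h in PBS pH 7.0 buffer (EDTA, KCl, MgCl2, glycerol, NP40, DTT), then blocked with 3% BSA for 2 h at 37 °C. Detection used rabbit anti-c-Myc, HRP anti-rabbit and TMB, read at 450 nm.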

HT-29 = experiment: Antiproliferative activity against human HT-29 cells assessed as inhibition of cell viability measured after 72 hrs by MTT assay; type: functional, cell-based; settings: HT-29, 72 h
Summary of the method: (§1)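 Cells kept at 37 °C, 5% CO₂ in RPMI 1640, L-15 or DMEM with 10% FBS and 1% penicillin-streptomycin. Plated at 2-4 × 10³ cells/well and dosed 24 h after plating. After 72 h exposure, MTT added for 2-4 h at 37 °C. Formazan dissolved in DMSO, absorbance read at 570 nm. IC50 is the mean of at least three independent experiments.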

DLD-1 = experiment: Antiproliferative activity against human DLD-1 cells assessed as inhibition of cell viability measured after 72 hrs by MTT assay; type: functional, cell-based; settings: DLD-1, 72 h; summary of the method: as §1
HCT-116 = experiment: Antiproliferative activity against human HCT-116 cells assessed as inhibition of cell viability measured after 72 hrs by MTT assay; type: functional, cell-based; settings: HCT-116, 72 h; summary of the method: as §1
SW-620 = experiment: Antiproliferative activity against human SW-620 cells assessed as inhibition of cell viability measured after 72 hrs by MTT assay; type: functional, cell-based; settings: SW-620, 72 h; summary of the method: as §1
HCT-15 = experiment: Antiproliferative activity against human HCT-15 cells assessed as inhibition of cell viability measured after 72 hrs by MTT assay; type: functional, cell-based; settings: HCT-15, 72 h; summary of the method: as §1

Row | inhibition (Homo sapiens) | IC50 [1] | IC50 (HT-29) | IC50 (DLD-1) | IC50 (HCT-116) | IC50 (SW-620) | IC50 (HCT-15) | SMILES
1 | 43.7% | 92 µM | 2.82 µM | 3.4 µM | 5.4 µM | 10 µM | 3.76 µM | COc1cc(Oc2cccc(Nc3ccccc3)c2)cc(OC)c1CNCCc1ccc(Cl)cc1
2 | 51.7% | 83 µM | 2.93 µM | 4.03 µM | 15.7 µM | 12.7 µM | 6.14 µM | COc1cc(Oc2cccc(Nc3ccccc3)c2)cc(OC)c1CNCCc1ccc(O)cc1
3 | 48.7% | 86 µM | 1.89 µM | 1.91 µM | 2.62 µM | 6.97 µM | 2.65 µM | COc1ccc(CNCc2c(OC)cc(Oc3cccc(Nc4ccccc4)c3)cc2OC)cc1
4 | 45.1% | 96 µM | 6.06 µM | 6.77 µM | 13.6 µM | 11.6 µM | 6.14 µM | COc1cc(Oc2cccc(Nc3ccccc3)c2)cc(OC)c1CNCCc1ccccc1
5 | 42.1% | 105 µM | 8.5 µM | 8.57 µM | > 20 µM | > 20 µM | 8.93 µM | COc1cc(Oc2cccc(Nc3ccccc3)c2)cc(OC)c1CNCc1ccc2c(c1)OCO2
6 | 26.4% | 125 µM | 3.34 µM | 5.22 µM | 4.07 µM | 7.49 µM | 5.02 µM | COc1cc(Oc2cccc(Nc3ccccc3)c2)cc(OC)c1CNCc1ccccc1
7 | 29.3% | 129 µM | 3.06 µM | 3.52 µM | 6.23 µM | 11.2 µM | 5.41 µM | COc1cc(Oc2cccc(Nc3ccccc3)c2)cc(OC)c1CNCc1ccc(Br)cc1
8 | 12.6% | 147 µM | 3.53 µM | 7.37 µM | > 20 µM | > 20 µM | 6.51 µM | COc1cc(Oc2cccc(Nc3ccccc3)c2)cc(OC)c1CNC12CC3CC(CC(C3)C1)C2
9 | 6.1% | > 150 µM | > 20 µM | > 20 µM | > 20 µM | > 20 µM | 8.97 µM | COc1cc(Oc2cccc(Nc3ccccc3)c2)cc(OC)c1CN(CCO)CCO
10 | 30.5% | 116 µM | 5.12 µM | 8.57 µM | > 20 µM | 18.7 µM | 7.55 µM | COc1cc(Oc2cccc(Nc3ccccc3)c2)cc(OC)c1CN[C@H](C)c1ccccc1
11 | 42.1% | 102 µM | 3.97 µM | 4.06 µM | 2.67 µM | 7.84 µM | 1.02 µM | COc1ccc(CCNCc2ccc(Oc3cccc(Nc4ccccc4)c3)cc2OC)cc1
12 | 46.2% | 87 µM | 1.25 µM | 1.86 µM | 3.32 µM | 5.77 µM | 2.88 µM | COc1cc(Oc2cccc(Nc3ccccc3)c2)cc(OC)c1CNCCc1ccc(C)cc1
13 | 40.5% | 95 µM | 2.52 µM | 2.87 µM | 3.19 µM | 8.95 µM | 2.34 µM | COc1cc(Oc2cccc(Nc3ccccc3)c2)cc(OC)c1CNCCc1ccc(F)cc1
14 | 35.6% | 116 µM | 6.89 µM | 4.65 µM | 3.99 µM | 14.6 µM | 2.18 µM | COc1ccc(CCNCc2ccc(Oc3cccc(Nc4ccccc4)c3)cc2)cc1
15 | 31.8% | 123 µM | 2.18 µM | 2.69 µM | 3.36 µM | 7.94 µM | 3.43 µM | COc1cc(Oc2cccc(Nc3ccccc3)c2)cc(OC)c1CNCc1ccc(O)cc1
16 | 1.7% | > 150 µM | 12.3 µM | > 20 µM | > 20 µM | > 20 µM | 6.14 µM | COc1cc(Oc2cccc(Nc3ccccc3)c2)cc(OC)c1CNC1CC1

Row | inhibition (Homo sapiens) | IC50 [1] | IC50 (HT-29) | IC50 (DLD-1) | IC50 (HCT-116) | IC50 (SW-620) | IC50 (HCT-15) | SMILES
17 | 25.7% | 123 µM | 3.35 µM | 3.74 µM | 3.31 µM | 6.34 µM | 4.85 µM | COc1cc(Oc2cccc(Nc3ccccc3)c2)cc(OC)c1CNCc1ccc(Cl)cc1
18 | 67.4% | 72 µM | 2.12 µM | 2.32 µM | 3.4 µM | 3.65 µM | 1.19 µM | COc1ccccc1CCNCc1c(OC)cc(Oc2cccc(Nc3ccccc3)c2)cc1OC
19 | 32.4% | 119 µM | 3.88 µM | 6.08 µM | 13.8 µM | 11.8 µM | 5.4 µM | COc1cc(Oc2cccc(Nc3ccccc3)c2)cc(OC)c1CNCc1ccc(C)cc1
20 | 70.6% | 72 µM | 6.89 µM | 4.65 µM | 3.23 µM | 14.6 µM | 2.18 µM | COc1ccc(CCCNCc2c(OC)cc(Oc3ccc(Nc4ccccc4)cc3)cc2OC)cc1
21 | 60.8% | 78 µM | 2.33 µM | 2.35 µM | 4.02 µM | 3.93 µM | 1.29 µM | COc1cccc(CCNCc2c(OC)cc(Oc3cccc(Nc4ccccc4)c3)cc2OC)c1
22 | 75.1% | 69 µM | 1.02 µM | 1.12 µM | 0.98 µM | 6.23 µM | 1.25 µM | COc1ccc(CCNCc2c(OC)cc(Oc3cccc(Nc4ccccc4)c3)cc2OC)cc1
23 | 2.5% | > 150 µM | 7.43 µM | 11.9 µM | > 20 µM | 15 µM | 8.93 µM | CNCc1c(OC)cc(Oc2cccc(Nc3ccccc3)c2)cc1OC
24 | 63.4% | 147 µM | 3.32 µM | 2.54 µM | 2.85 µM | 6.4 µM | 0.73 µM | COc1ccc(CCCNCc2c(OC)cc(Oc3cccc(Nc4ccccc4)c3)cc2OC)cc1
25 | 8.9% | > 150 µM | > 20 µM | > 20 µM | > 20 µM | > 20 µM | 5.09 µM | CCN1CCN(Cc2c(OC)cc(Oc3cccc(Nc4ccccc4)c3)cc2OC)CC1
26 | 42.3% | 107 µM | 2.75 µM | 5.92 µM | 3.11 µM | 11 µM | 3.35 µM | COc1ccc(CCNCc2ccc(Oc3cccc(Nc4ccccc4)c3)c(OC)c2)cc1
27 | 21.2% | 137 µM | 2.75 µM | 2.65 µM | 4.22 µM | 6.77 µM | 3.64 µM | COc1cc(Oc2cccc(Nc3ccccc3)c2)cc(OC)c1CNCc1ccc(F)cc1
28 |  | > 150 µM | > 20 µM | > 20 µM | > 20 µM | > 20 µM | 6.43 µM | COc1cc(Oc2cccc(Nc3ccccc3)c2)cc(OC)c1CN1CCN(CCO)CC1
29 | 3.2% | > 150 µM | > 20 µM | > 20 µM | 12.9 µM | > 20 µM | 15.6 µM | COc1cc(Oc2cccc(Nc3ccccc3)c2)cc(OC)c1CN(C)C
30 |  | > 150 µM | > 20 µM | > 20 µM | > 20 µM | > 20 µM | > 20 µM | COc1cc(Oc2cccc(Nc3ccccc3)c2)cc(OC)c1CNC(C)C
31 | 10.2% | > 150 µM | 3.96 µM | 6.01 µM | 18.2 µM | 11.9 µM | 5.09 µM | COc1cc(Oc2cccc(Nc3ccccc3)c2)cc(OC)c1CNCCNC(C)=O

Source: ChEMBL document CHEMBL4765310, “Discovery of 4-(3,5-dimethoxy-4-(((4-methoxyphenethyl)amino)methyl)phenoxy)-N-phenylaniline as a novel c-myc inhibitor against colorectal cancer in vitro and in vivo” (Eur J Med Chem, 2020)
